Experimental data taken from publication PMC8159897 (Angewandte Chemie (International ed. in English), 2021).

Legend:
[1] = Critical micelle concentration; assay type: physicochemical; settings: self-assembly / aggregation (Figures S2, S16)
Golgi of HeLa cells = assay: Golgi accumulation; assay type: cell-based; settings: pS1 10 μM, from 1 minute to 8 minutes of incubation
Procedure, shortened: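 HeLa cells first transfected 24 h with CellLight Golgi-RFP to mark the Golgi. They were then given the NBD-labelled thiophosphopeptide test compound at 10 μM and imaged live by confocal microscopy 1, 4 and 8 min after addition. Golgi-localised green (NBD) fluorescence was compared with the red Golgi-RFP signal, and the RFP stain was checked for bleed-through into the green channel.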

[2] = test system: alkaline phosphatase (ALP); settings: incubated with ALP (0.1 U/mL) for about 16 minutes (Figure S15)

Structure (SMILES)	critical micelle concentration (CMC) [1]	enhancement of fluorescence intensity at the Golgi (Golgi of HeLa cells)	conversion ratio to dephosphorylated product [2]
O=C(CCNc1ccc([N+](=O)[O-])c2nonc12)N[C@H](Cc1ccccc1)C(=O)N[C@H](Cc1ccccc1)C(=O)NCCSP(=O)(O)O [pS1]	6.0 µM	about 7 times	–
O=C(Cc1ccc2ccccc2c1)N[C@H](Cc1ccccc1)C(=O)N[C@H](Cc1ccccc1)C(=O)NCCSP(=O)(O)O [pS2]	9.5 µM	–	nearly fully converted
